Series [1] deals with T1, Protein deacetylase HDAC6 (Homo sapiens, UniProt Q9UBN7).
T1 sequence (Q9UBN7 whole entry): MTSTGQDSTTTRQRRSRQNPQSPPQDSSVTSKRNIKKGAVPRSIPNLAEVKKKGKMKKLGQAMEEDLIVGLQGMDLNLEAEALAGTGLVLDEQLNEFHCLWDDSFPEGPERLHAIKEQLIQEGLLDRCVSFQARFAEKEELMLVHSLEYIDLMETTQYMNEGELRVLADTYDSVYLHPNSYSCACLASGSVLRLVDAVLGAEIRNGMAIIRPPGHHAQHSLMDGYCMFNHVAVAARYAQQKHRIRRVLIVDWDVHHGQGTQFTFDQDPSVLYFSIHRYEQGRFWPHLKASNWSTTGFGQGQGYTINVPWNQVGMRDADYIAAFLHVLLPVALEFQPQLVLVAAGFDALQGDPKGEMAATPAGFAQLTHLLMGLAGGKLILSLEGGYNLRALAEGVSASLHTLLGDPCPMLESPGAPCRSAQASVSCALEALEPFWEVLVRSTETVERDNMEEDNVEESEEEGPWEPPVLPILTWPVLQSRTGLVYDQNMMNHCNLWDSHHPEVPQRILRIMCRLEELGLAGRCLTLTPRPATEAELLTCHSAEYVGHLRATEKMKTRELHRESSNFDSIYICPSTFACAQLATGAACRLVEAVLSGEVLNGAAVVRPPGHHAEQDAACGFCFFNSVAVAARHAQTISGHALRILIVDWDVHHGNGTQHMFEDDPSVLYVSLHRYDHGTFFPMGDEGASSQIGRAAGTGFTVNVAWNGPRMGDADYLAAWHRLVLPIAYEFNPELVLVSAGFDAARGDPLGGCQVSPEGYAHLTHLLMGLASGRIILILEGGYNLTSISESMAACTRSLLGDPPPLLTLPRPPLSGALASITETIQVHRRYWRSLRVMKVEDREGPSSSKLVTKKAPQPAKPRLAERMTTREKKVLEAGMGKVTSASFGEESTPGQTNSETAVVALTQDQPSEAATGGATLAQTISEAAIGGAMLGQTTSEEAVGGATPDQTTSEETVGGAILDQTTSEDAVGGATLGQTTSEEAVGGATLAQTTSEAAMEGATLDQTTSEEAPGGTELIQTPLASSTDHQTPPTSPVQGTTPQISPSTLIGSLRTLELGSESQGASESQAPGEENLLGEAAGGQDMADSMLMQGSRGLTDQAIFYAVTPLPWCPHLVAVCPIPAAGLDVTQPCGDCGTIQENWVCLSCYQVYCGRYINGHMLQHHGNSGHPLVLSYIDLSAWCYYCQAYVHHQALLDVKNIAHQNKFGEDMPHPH
Kind of series: Inhibition of recombinant HDAC6 (unknown origin) using Boc-Lys(acetyl)-AMC as substrate preincubated for 1 hr followed by substrate addition and measured after 2 hrs by fluorescence based micro plate reader analysis.

The target in another series is Histone deacetylase 2 (Homo sapiens, UniProt Q92769).
Sequence of Histone deacetylase 2 (Q92769 whole entry): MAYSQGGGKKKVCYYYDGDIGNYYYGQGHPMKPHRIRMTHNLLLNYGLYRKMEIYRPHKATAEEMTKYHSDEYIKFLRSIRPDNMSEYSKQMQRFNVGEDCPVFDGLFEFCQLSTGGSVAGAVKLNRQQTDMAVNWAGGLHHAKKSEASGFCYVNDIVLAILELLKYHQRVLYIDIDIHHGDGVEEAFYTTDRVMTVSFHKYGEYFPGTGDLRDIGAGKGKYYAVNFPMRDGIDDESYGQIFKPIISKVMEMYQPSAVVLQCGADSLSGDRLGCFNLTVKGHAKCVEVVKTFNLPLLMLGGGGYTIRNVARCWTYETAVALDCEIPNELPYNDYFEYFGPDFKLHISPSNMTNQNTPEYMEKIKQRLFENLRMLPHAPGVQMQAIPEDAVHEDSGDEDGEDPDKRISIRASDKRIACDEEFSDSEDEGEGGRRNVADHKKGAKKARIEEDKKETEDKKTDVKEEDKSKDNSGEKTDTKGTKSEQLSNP
A further series has as its target Histone deacetylase 1 (Homo sapiens, UniProt Q13547). Kind of series: Inhibition of recombinant HDAC1 (unknown origin) using Boc-Lys(acetyl)-AMC as substrate preincubated for 1 hr followed by substrate addition and measured after 2 hrs by fluorescence based micro plate reader analysis.
In series [2] the target is Histone deacetylase 3/Nuclear receptor corepressor 2 (HDAC3/NCoR2) (Homo sapiens, UniProt O15379). Kind of series: biochemical. Details: species or system Sf9.
Sequence of Histone deacetylase 3/Nuclear receptor corepressor 2 (HDAC3/NCoR2) (O15379 whole entry): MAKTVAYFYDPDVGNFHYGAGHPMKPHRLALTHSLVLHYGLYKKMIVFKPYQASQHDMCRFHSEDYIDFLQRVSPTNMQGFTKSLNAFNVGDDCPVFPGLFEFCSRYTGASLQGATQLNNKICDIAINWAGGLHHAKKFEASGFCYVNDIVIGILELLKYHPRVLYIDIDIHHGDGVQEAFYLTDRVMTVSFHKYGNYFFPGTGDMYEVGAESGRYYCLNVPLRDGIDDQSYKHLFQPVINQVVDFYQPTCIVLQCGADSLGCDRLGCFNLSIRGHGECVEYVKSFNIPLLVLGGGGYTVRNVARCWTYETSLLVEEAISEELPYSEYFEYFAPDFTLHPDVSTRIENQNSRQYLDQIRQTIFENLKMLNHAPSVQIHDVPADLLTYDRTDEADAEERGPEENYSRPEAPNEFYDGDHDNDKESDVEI
Sequence of Histone deacetylase 3/Nuclear receptor corepressor 2 (HDAC3/NCoR2) (Q9Y618 whole entry, further chain): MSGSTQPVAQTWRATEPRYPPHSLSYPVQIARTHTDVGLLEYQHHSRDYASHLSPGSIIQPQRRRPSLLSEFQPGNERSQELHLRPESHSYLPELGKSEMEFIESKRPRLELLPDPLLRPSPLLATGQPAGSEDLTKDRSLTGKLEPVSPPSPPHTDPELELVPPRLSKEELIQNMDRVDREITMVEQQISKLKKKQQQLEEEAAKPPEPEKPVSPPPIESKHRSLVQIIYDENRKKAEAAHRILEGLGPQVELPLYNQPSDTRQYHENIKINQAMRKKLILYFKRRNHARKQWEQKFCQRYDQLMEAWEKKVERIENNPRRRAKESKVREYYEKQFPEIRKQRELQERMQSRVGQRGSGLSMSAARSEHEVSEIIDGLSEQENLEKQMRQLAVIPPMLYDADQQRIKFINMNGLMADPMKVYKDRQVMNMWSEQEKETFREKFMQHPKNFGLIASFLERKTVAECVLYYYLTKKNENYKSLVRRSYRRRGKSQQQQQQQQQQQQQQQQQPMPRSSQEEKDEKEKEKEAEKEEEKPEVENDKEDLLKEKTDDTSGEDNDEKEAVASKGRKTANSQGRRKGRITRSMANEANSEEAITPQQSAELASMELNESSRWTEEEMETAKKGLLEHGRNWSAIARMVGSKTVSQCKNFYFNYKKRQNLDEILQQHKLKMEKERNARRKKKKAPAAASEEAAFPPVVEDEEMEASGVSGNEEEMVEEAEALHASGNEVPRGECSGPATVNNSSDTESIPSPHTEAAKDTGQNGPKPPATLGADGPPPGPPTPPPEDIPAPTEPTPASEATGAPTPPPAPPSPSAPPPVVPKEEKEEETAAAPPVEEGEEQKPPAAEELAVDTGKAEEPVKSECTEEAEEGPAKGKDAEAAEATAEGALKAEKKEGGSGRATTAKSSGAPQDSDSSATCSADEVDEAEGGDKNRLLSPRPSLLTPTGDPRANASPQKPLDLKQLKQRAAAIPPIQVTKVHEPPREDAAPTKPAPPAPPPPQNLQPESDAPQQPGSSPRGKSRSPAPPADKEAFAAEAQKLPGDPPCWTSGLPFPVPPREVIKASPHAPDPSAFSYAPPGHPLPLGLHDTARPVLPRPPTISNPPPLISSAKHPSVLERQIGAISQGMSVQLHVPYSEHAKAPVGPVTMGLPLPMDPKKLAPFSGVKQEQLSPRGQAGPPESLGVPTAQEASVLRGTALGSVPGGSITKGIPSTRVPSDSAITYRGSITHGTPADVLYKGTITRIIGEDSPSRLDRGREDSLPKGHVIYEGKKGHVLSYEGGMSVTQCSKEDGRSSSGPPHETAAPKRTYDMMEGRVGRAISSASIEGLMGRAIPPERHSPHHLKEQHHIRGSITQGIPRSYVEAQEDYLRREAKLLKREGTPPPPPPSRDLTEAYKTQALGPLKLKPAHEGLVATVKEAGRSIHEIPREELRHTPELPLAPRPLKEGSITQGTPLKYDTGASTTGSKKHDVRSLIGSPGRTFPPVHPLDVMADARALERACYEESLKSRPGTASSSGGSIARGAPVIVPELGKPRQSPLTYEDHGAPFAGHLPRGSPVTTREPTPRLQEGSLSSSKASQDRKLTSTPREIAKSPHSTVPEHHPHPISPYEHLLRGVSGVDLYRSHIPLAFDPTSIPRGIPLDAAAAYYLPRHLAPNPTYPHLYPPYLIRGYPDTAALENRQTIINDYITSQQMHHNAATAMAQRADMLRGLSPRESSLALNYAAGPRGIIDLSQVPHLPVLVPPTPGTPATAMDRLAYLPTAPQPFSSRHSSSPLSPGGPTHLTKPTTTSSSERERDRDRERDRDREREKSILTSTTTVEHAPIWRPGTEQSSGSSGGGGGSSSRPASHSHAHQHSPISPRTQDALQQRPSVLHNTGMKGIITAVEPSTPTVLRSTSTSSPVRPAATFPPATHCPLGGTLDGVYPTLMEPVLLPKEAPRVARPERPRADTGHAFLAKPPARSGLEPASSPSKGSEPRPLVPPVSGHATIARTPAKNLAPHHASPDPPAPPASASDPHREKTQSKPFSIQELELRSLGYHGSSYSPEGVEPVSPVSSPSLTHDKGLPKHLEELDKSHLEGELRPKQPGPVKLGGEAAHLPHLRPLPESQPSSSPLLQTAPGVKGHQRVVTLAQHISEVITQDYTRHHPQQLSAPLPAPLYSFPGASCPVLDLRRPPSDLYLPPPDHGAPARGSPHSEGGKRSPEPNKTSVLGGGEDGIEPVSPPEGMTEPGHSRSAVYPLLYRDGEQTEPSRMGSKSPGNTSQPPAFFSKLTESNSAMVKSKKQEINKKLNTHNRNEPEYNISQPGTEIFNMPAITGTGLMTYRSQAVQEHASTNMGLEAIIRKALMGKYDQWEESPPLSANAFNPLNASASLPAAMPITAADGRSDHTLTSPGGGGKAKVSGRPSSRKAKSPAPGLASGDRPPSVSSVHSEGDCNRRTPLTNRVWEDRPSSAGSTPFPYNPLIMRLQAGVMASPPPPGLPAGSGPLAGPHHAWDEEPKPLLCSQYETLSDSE
The next series concerns RS4-11. Kind of series: Induction of apoptosis in human RS4:11 cells harboring wild type p53/FLT3 assessed as cleavage of pro-caspase 3 at 5000 nM after 24 hrs by Western blot analysis. The class given is functional, cell-based. Put shortly: (§1)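 Cells (1,500,000 per well) grown 12 h, then drug-treated as specified. Lysed in RIPA buffer, sonicated, centrifuged, protein normalized by BCA. Run on 4–12% Bis-Tris gels in MES, transferred, probed overnight at 4 °C with primary antibodies at 1/1000. Actin served as reference for LC3-II quantitation.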
(In general: A western blot detects proteins with antibodies after separation by electrophoresis.)

In series [3] the test system is MV4-11. Kind of series: Induction of apoptosis in human MV4-11 cells harboring wild type p53/FLT3-ITD mutant assessed as cleavage of pro-caspase 3 at 5000 nM after 24 hrs by Western blot analysis. The class given is functional, cell-based. Put shortly: as §1
The subject of series [4] is MV4-11. Kind of series: Antiproliferative activity against human MV4-11 cells at 50 uM after 48 hrs by CellTiter-Blue dye based spectrophotometric analysis. The format is functional, cell-based.
Series [5] deals with MV4-11. Kind of series: Down regulation of STAT5 in human MV4-11 cells harboring wild type p53/FLT3-ITD mutant at 50 to 200 nM after 24 hrs by Western blot analysis. The format is functional, cell-based. Put shortly: as §1
For series [6], the system named is MV4-11. Kind of series: Induction of apoptosis in human MV4-11 cells harboring wild type p53/FLT3-ITD mutant assessed as cleavage of pro-caspase 3 at 50 to 200 nM after 24 hrs by Western blot analysis. The format is functional, cell-based. Put shortly:
as §1

In series [7] the test system is MV4-11. Kind of series: Down regulation of FTL3 in human MV4-11 cells harboring wild type p53/FLT3-ITD mutant at 50 to 200 nM after 24 hrs by Western blot analysis. The format is functional, cell-based. Put shortly: as §1
For series [8], the system named is MV4-11. Kind of series: Inhibition of autophagy in human MV4-11 cells assessed as LC3-II degradation at 5 uM after 24 hrs by Western blot analysis. The class given is functional, cell-based. Put shortly:
as §1

A short description of series [9]: Mutagenecity in Salmonella typhimurium TA100 at 10 uM in presence of S9 liver homogenate after 2 to 3 days by mini-Ames test. The class given is toxicity. Conditions: salmonella enterica subsp. enterica serovar typhimurium, s9, 10 µM. Put shortly:
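Compound was tested at a final 10 μM undiluted plus four serial dilutions, with S9 mix and glucose/biotin/trace-histidine exposure solution, for 100 min at 37 °C. Reversion medium was added and cultures dispensed to 96 wells for 2–3 days at 37 °C. Yellow or partial-yellow wells were scored positive; 2-aminoanthracene was the positive control.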
In general terms: In the Ames test, an excess of revertant colonies over the control signals mutagenicity.

Series [10] relates to MV4-11. Kind of series: cells. Conditions: Homo sapiens, MV4-11, 48 h.
For series [11], the system named is MV4-11. Kind of series: Induction of apoptosis in human MV4-11 cells harboring wild type p53/FLT3-ITD mutant assessed as cleavage of pro-caspase 3 at 1000 to 5000 nM after 24 hrs by Western blot analysis. The format is functional, cell-based. Put shortly: as §1

Activity calls are given as the source filed them. The calls are words filed in the database; no cut-off is given here.

As a reminder, the IC50 is the concentration needed to halve the response being measured. Broadly, the EC50 is the midpoint of the concentration-response curve.

Sequence of Histone deacetylase 1 (Q13547 whole entry): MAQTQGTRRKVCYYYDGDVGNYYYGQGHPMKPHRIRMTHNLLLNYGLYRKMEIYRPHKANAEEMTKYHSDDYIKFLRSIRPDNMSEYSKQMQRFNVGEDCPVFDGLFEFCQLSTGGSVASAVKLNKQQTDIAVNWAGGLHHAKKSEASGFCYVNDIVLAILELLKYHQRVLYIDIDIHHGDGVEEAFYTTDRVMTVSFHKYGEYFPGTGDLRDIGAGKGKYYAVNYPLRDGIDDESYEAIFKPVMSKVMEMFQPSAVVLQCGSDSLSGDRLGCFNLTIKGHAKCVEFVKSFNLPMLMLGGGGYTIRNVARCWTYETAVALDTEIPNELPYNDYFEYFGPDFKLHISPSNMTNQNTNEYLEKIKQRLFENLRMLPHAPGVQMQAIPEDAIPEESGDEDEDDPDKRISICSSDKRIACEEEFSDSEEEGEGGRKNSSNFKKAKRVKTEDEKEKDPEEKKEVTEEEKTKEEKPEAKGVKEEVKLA

Regarding `Cc1[nH]c2ccccc2c1CCNCc1ccc(/C=C/C(=O)NNCCN)cc1`, the IC50 in series [1] is greater than 50000 nM; on Histone deacetylase 2 it was greater than 10000 nM; on Histone deacetylase 1 it was 9840 nM; in series [2], 5240 nM.

`CCCNNC(=O)c1ccc(CN(Cc2ccccc2)C(=O)OC(C)(C)C)cc1`: the half-inhibitory concentration (IC50) in series [1] is greater than 50000 nM; at Histone deacetylase 2, 579 nM; at Histone deacetylase 1 it was 217 nM; in series [2], 78.1 nM.

Turning to `O=C(CCCCCCC(=O)Nc1ccccc1)NO`, the result in the series on RS4-11 and in the series with MV4-11 [3] was Active.

For the compound `Cc1[nH]c2ccccc2c1CCNCc1ccc(/C=C/C(=O)NN2CCCC2)cc1`, the 50% inhibitory concentration (IC50) was greater than 50000 nM in series [1], greater than 10000 nM against Histone deacetylase 2, 8600 nM on Histone deacetylase 1 and 3090 nM in series [2]. Besides, the outcome in the series with MV4-11 [4] was inactive.

`CCCNNC(=O)c1ccc(CNC(=O)/C=C/c2ccccc2)cc1`: the outcome in the series on MV4-11 [5], in the series with MV4-11 [6] and in the series on MV4-11 [7] was Active.

For `CCCN(CCC)NC(=O)/C=C/c1ccc(CNCCc2c(C)[nH]c3ccccc23)cc1`, the IC50 was greater than 50000 nM in [1], 1370 nM against Histone deacetylase 2, 413 nM on Histone deacetylase 1 and 25.2 nM in [2].

Turning to `CCCCCN(CCC)NC(=O)/C=C/c1ccc(CNCCc2c(C)[nH]c3ccccc23)cc1`, the IC50 was greater than 50000 nM in series [1], 7320 nM against Histone deacetylase 2, 382 nM at Histone deacetylase 1 and 321 nM in series [2].

`CCCNNC(=O)c1ccc(OCc2ccccc2)cc1`: the 50% inhibitory concentration (IC50) in series [1] is greater than 50000 nM; against Histone deacetylase 2 it was 175 nM; on Histone deacetylase 1, 56.3 nM; in [2], 24.8 nM.

Regarding `CCCNNC(=O)c1ccc(CN(CCc2c(C)[nH]c3ccccc23)C(=O)OC(C)(C)C)cc1`, the IC50 was greater than 50000 nM in series [1], 279 nM on Histone deacetylase 2, 28.8 nM on Histone deacetylase 1 and 12.6 nM in series [2].

As for `CCN(CC)CCCC(C)Nc1ccnc2cc(Cl)ccc12` (stereo unspecified), the inhibition result with MV4-11 [8] is “Active”.

For `Cc1[nH]c2ccccc2c1CCNCc1ccc(/C=C/C(=O)NN2CCCCC2)cc1`, the IC50 in [1] is greater than 50000 nM; at Histone deacetylase 2, greater than 10000 nM; at Histone deacetylase 1 it was greater than 10000 nM; in [2], greater than 10000 nM. The outcome in the series on MV4-11 [4] was inactive.

As to `Cc1[nH]c2ccccc2c1CCNCc1ccc(/C=C/C(=O)NN(CCCO)CCCO)cc1`, the half-maximal inhibitory concentration (IC50) in series [1] was greater than 50000 nM; at Histone deacetylase 2, greater than 10000 nM; on Histone deacetylase 1 it was greater than 10000 nM; in [2], greater than 10000 nM. The outcome in the series on MV4-11 [4] was inactive.

Regarding `Cc1[nH]c2ccccc2c1CCNCc1ccc(/C=C/C(=O)NN(C)C)cc1`, the IC50 in series [1] is greater than 50000 nM; against Histone deacetylase 2 it was 12900 nM; on Histone deacetylase 1 it was 11000 nM; in series [2], 996 nM. Also, in the series with MV4-11 [4], the outcome was inactive.

As for `CCCNNC(=O)c1ccc(NCc2ccccc2)cc1`, the concentration for half-maximal inhibition (IC50) was greater than 50000 nM in [1], 67.5 nM on Histone deacetylase 2, 15.8 nM on Histone deacetylase 1 and 6.12 nM in series [2].

For the compound `Nc1ccc2cc3ccccc3cc2c1` [2-AMINOANTHRACENE], the Activity entry in [9] was “Toxic”.

Take `Cc1[nH]c2ccccc2c1CCNCc1ccc(/C=C/C(=O)NNCCC#N)cc1`: the 50% inhibitory concentration (IC50) in series [1] was greater than 50000 nM; at Histone deacetylase 2 it was 172 nM; at Histone deacetylase 1 it was 58.1 nM; in [2] it was 34.8 nM.

Turning to `CCCNNC(=O)c1cccc(CN(CCc2c(C)[nH]c3ccccc23)C(=O)OC(C)(C)C)c1`, the IC50 was greater than 50000 nM in series [1], greater than 5000 nM on Histone deacetylase 2, 2520 nM at Histone deacetylase 1 and greater than 5000 nM in series [2].

Turning to `COC(=O)CCNNC(=O)/C=C/c1ccc(CNCCc2c(C)[nH]c3ccccc23)cc1`, the IC50 in series [1] is greater than 50000 nM; against Histone deacetylase 2 it was 4210 nM; on Histone deacetylase 1 it was 1090 nM; in series [2] it was 310 nM.

In the case of `CCCNNC(=O)/C=C/c1ccc(CN(CCc2c(C)[nH]c3ccccc23)C(=O)OC(C)(C)C)cc1`, the IC50 in series [1] was greater than 50000 nM; against Histone deacetylase 2 it was 1300 nM; on Histone deacetylase 1, 181 nM; in series [2] it was 16.8 nM.

For `CCCNNC(=O)c1cccc(CNCCc2c(C)[nH]c3ccccc23)c1`, the IC50 in [1] is greater than 50000 nM; against Histone deacetylase 2, 4940 nM; on Histone deacetylase 1 it was 1670 nM; in series [2], 674 nM.

As for `CCCN(CC)NC(=O)/C=C/c1ccc(CNCCc2c(C)[nH]c3ccccc23)cc1`, the IC50 is greater than 50000 nM in [1], 8070 nM against Histone deacetylase 2, 2920 nM at Histone deacetylase 1 and 550 nM in [2].

Regarding `CCCCCCN(CCC)NC(=O)/C=C/c1ccc(CNCCc2c(C)[nH]c3ccccc23)cc1`, the half-inhibitory concentration (IC50) is greater than 50000 nM in [1], 9830 nM against Histone deacetylase 2, 2880 nM on Histone deacetylase 1 and 143 nM in series [2].

`CCCNNC(=O)c1ccc(CNCCc2c(C)[nH]c3ccccc23)cc1`: the IC50 in series [1] is greater than 50000 nM; against Histone deacetylase 2, 108 nM; at Histone deacetylase 1, 29.4 nM; in series [2], 19.9 nM.

Take `CCCNNC(=O)c1ccc(NC(=O)c2ccccc2)cc1`: the IC50 is greater than 50000 nM in series [1], 474 nM on Histone deacetylase 2, 93 nM on Histone deacetylase 1 and 48.7 nM in series [2].

For the compound `CCCNNC(=O)c1ccc(CNCc2ccccc2)cc1`, the IC50 in [1] is greater than 50000 nM; at Histone deacetylase 2, 441 nM; at Histone deacetylase 1, 88 nM; in [2] it was 96.7 nM. This compound also came in with a 50% effective concentration (EC50) in the series on MV4-11 [10] of 173 nM.

With `Nc1ccccc1NC(=O)c1ccc(CNC(=O)OCc2cccnc2)cc1`, in the series with MV4-11 [11], the outcome was Active.

As for `CCCCN(CCC)NC(=O)/C=C/c1ccc(CNCCc2c(C)[nH]c3ccccc23)cc1`, the half-inhibitory concentration (IC50) in series [1] is greater than 50000 nM; against Histone deacetylase 2 it was 3220 nM; on Histone deacetylase 1, 210 nM; in series [2], 229 nM.

The values above are taken from ChEMBL document CHEMBL4342521 (J Med Chem, 2020).
